Assay outcomes: PubChem, several laboratories
Hits are enriched below; roughly 0.74% of the tested compounds scored in any of these assays.
RGS7-Gao reg – human RGS7-Galphao interaction regulation. P09471. Multiplexed bead flow cytometry, RGS7-Galphao binding; actives lie on both sides. binding response (% of control), % at 10 µM. hit rate 0.35% among 220,000; in the data active means binding response below about 49% or above about 150%; inconclusive means no clear call, values can overlap the other calls; inactive means in between;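 further: fluorescent Galphao held in activated GDP-AlF4 state binding bead-coupled RGS7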
RGS8-Gao – modulates binding of RGS8 to human Galphao; multiplexed bead flow cytometry; actives lie on both sides; P09471; AID 1423; response (percent of control binding), % at 10 µM; hit rate 0.34% among 220,000; in the data active means response below about 60% or above about 140%; inactive means in between;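 further: Galphao activated as the GDP aluminium fluoride complex binding bead-coupled RGS8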
Biofilm kill mix – mixtures killing C. albicans biofilm; C. albicans biofilm persisters + clotrimazole, fluorescence viability; primary screen in compound mixtures of four per well; inhibition, % at 7.6 µM; hit rate 0.02% among 120,000; AID 1242;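 active means inhibition above 30.3% in the primary screen of four-compound pools, then above 30% when the compound was retested; inconclusive means passed the primary limit but could not be retested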;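 further: compounds exposed to preformed 24 h biofilms for 48 h; 0% = untreated biofilm control and 100% = clotrimazole plus chlorhexidine kill blank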
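Test system: C. albicans biofilms. Buffer or medium: RPMI/MOPS medium, pH 7.0. Timing: 48 h compound exposure at 37 °C. Technique: Alamar Blue fluorescence. Evaluation: percent inhibition of biofilm viability.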
RGS16-Gao HTS – regulators of human RGS16-Galphao interaction | binding response (% of control), % at 10 µM | hit rate 0.38% among 220,000 | bead-based flow cytometry RGS16-Galphao binding, fluorescence; actives lie on both sides | AID 1441;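 further: Galphao activated by GDP with aluminum fluoride before binding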
RGS4-Gao reg – modulates binding of RGS4 to human Galphao; P09471; Multiplexed bead flow cytometry; actives lie on both sides; binding response (% of control), % at 10 µM; hit rate 0.33% among 220,000; in the data active means binding response below about 49% or above about 150%; inactive means in between;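 further: fluorescent Galphao activated with aluminum fluoride binding bead-coupled RGS4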
RGS4-Gao HTS – modulates binding between human RGS4 and Galphao; hit rate 99% among 1,600; shares compounds with RGS16-Gao HTS; multiplexed bead flow cytometry, RGS–Galpha-o binding; RGS4–Galpha-o binding response, % at 10 µM;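 further: fluorescently labeled Galpha-o bound to GDP with aluminium fluoride binding biotinylated RGS beads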
Biotin-avidin – counter-screen: compounds disrupting biotin binding to avidin beads; shares compounds with RGS16-Gao HTS; streptavidin beads, fluorescein-biotin binding, flow cytometry; inhibition, % at 10 µM; 1,700 tested, under 10 active;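 active means inhibition above 50%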;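 further: median green fluorescence of gated singlet beads compared with DMSO control wells; 0% = DMSO wells and 100% = complete loss of bead fluorescence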
RGS8-Gao single – confirmation of regulators of human RGS8-Galphao interaction; bead-based flow cytometry RGS8-Galphao binding, fluorescence; actives lie on both sides; shares compounds with RGS16-Gao HTS; hit rate 3% among 1,700; AID 1836; binding response (% of control), % at 10 µM; in the data active means binding response below about 72% or above about 130%; inactive means in between;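 further: Galphao activated as GDP AlF4 complex before binding bead RGS8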
RGS7-Gao confirm – RGS7-Galphao interaction regulation, single point confirmation. shares compounds with RGS16-Gao HTS. bead-based flow cytometry RGS7-Galphao binding; actives lie on both sides. response (percent of control binding), % at 10 µM. hit rate 7.8% among 1,700. AID 1837; in the data active means response below about 75% or above about 130%; inactive means in between;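 further: fluorescent Galphao activated with GDP and aluminum fluoride binding bead-coupled RGS7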
RGS16-Gao conf – RGS16-Galphao interaction regulation, single point confirmation; shares compounds with RGS16-Gao HTS; bead-based flow cytometry, RGS16-Galphao binding; actives lie on both sides; response (% of control binding), % at 10 µM; hit rate 4% among 1,700; AID 1838; in the data active means response below about 74% or above about 130%; inactive means in between;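 further: Galphao activated as the GDP aluminium fluoride complex binding bead-coupled RGS16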
RGS4-Gao confirm – RGS4-Galphao interaction regulation, single point confirmation. shares compounds with RGS16-Gao HTS. RGS4-Galphao binding, multiplexed bead flow cytometry; actives lie on both sides. binding response (% of control), % at 10 µM. hit rate 4% among 1,700. AID 1840; in the data active means binding response below about 74% or above about 130%; inactive means in between
RGS19-Gao conf – confirmation of regulators of human RGS19-Galphao interaction | shares compounds with RGS16-Gao HTS | bead-based flow cytometry RGS19-Galphao binding; actives lie on both sides | response (percent of control binding), % at 10 µM | hit rate 5% among 1,700 | AID 1841; in the data active means response below about 50% or above about 160%; inactive means in between;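 further: 100% = no compound control and 0% = blank background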
Target sequence (P09471 whole entry, looked up): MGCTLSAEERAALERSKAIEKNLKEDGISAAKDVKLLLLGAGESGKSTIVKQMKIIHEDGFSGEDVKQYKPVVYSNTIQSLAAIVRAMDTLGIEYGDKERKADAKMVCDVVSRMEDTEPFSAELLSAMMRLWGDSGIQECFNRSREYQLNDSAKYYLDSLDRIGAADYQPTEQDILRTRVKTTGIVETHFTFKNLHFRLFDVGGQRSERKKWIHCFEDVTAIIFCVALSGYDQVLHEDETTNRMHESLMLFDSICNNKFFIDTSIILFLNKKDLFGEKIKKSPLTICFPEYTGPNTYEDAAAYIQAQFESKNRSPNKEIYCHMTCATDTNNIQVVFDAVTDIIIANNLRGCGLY
Target sequence (P49795 whole entry, looked up): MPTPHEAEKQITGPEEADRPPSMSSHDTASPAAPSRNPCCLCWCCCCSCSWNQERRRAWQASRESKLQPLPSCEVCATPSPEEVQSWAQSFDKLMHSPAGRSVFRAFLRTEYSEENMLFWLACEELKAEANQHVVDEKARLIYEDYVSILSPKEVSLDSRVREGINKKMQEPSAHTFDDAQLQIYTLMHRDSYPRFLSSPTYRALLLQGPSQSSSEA
Starred values were filed as active, the others as inactive; [ ] = remark or other dose. Unless noted, how the calls were made is not given here.

What do the screens show for `O=C(NC(=S)NCCCN1CCOCC1)c1cccc2ccccc12`?
RGS7-Gao reg: 97; RGS8-Gao: 99; Biofilm kill mix: 23; RGS16-Gao HTS: 99; RGS4-Gao reg: 103

What do the screens show for `COc1ccc(C(=O)OC(C)CN2CCOCC2)cc1OC` (stereo not drawn)?
RGS7-Gao reg: 102; RGS8-Gao: 101; RGS16-Gao HTS: 105; RGS4-Gao reg: 103

Results for O=C(Nc1ccc(Cl)c([N+](=O)[O-])c1)ONC1=NCCCCC1 ?
RGS7-Gao reg: 100; RGS8-Gao: 101; Biofilm kill mix: 18; RGS16-Gao HTS: 98; RGS4-Gao reg: 99

How did C/C(=N\NC(=O)CN(c1ccc(Oc2ccccc2)cc1)S(C)(=O)=O)C(C)(C)C do in these assays?
RGS7-Gao reg: 95; RGS8-Gao: 100; Biofilm kill mix: 11; RGS16-Gao HTS: 99; RGS4-Gao reg: 102

How did Cc1ccc(CN2CCN(/N=C/c3ccc(C(=O)O)cc3)CC2)cc1 do in these assays?
RGS7-Gao reg: 98; RGS8-Gao: 100; Biofilm kill mix: 10; RGS16-Gao HTS: 98; RGS4-Gao reg: 100

Results for Cc1ccc(C)n1-c1cccc(N)c1 ?
RGS7-Gao reg: 73; RGS8-Gao: 82; RGS16-Gao HTS: 54; RGS4-Gao reg: 49*; Biotin-avidin: -1; RGS8-Gao single: 100; RGS7-Gao confirm: 99; RGS16-Gao conf: 101; RGS4-Gao confirm: 96; RGS19-Gao conf: 110

What do the screens show for `CC1CCCC(NC(=O)COC(=O)c2sc3ccccc3c2Cl)C1C` (stereo not drawn)?
RGS7-Gao reg: -6.9*; RGS8-Gao: 9.4*; Biofilm kill mix: 22; RGS16-Gao HTS: 0.2*; RGS4-Gao reg: 4.5*; Biotin-avidin: -1; RGS8-Gao single: 99; RGS7-Gao confirm: 96; RGS16-Gao conf: 100; RGS4-Gao confirm: 100; RGS19-Gao conf: 98

How did CCOC(=O)N1CCC(NC(=O)CSc2cc(=O)n(C)c3ccccc23)CC1 do in these assays?
RGS7-Gao reg: 111; RGS8-Gao: 140*[activator]; RGS16-Gao HTS: 241; RGS4-Gao reg: 110; RGS4-Gao HTS: 110*; Biotin-avidin: -9; RGS8-Gao single: 109; RGS7-Gao confirm: 113; RGS16-Gao conf: 109; RGS4-Gao confirm: 112; RGS19-Gao conf: 114

What do the screens show for `Cc1cccc(-c2nnc3sc(-c4ccccc4)nn23)c1`?
Biotin-avidin: 2; RGS8-Gao single: 95; RGS7-Gao confirm: 90; RGS16-Gao conf: 93; RGS4-Gao confirm: 95; RGS19-Gao conf: 87

How did CCN(CC(=O)Nc1ccc2c(c1)OCCO2)C(=O)/C=C/c1ccc(F)cc1 do in these assays?
RGS7-Gao reg: 101; RGS8-Gao: 102; Biofilm kill mix: 12; RGS16-Gao HTS: 102; RGS4-Gao reg: 101

How did COc1ccc(OC)c(NC(=O)CSc2nnc(CNC(=O)COc3ccc(Cl)cc3)o2)c1 do in these assays?
RGS7-Gao reg: 159*[activator]; RGS8-Gao: 104; RGS16-Gao HTS: 117; RGS4-Gao reg: 105; RGS4-Gao HTS: 105*; Biotin-avidin: -2; RGS8-Gao single: 104; RGS7-Gao confirm: 104; RGS16-Gao conf: 106; RGS4-Gao confirm: 104; RGS19-Gao conf: 100
